From ChEMBL document CHEMBL2321678, “Incorporation of non-natural amino acids improves cell permeability and potency of specific inhibitors of proteasome trypsin-like sites” (J Med Chem, 2013)
Calls of active or inactive are those of the source. The calls are words filed in the database; no cut-off is given here.

Legend:
[1] = Inhibition of chymotrypsin-like activity of rabbit 26s proteasome beta 5 subunit assessed as hydrolysis of Suc-LLVY-amc fluorogenic substrate preincubated for 30 mins followed by substrate addition measured for 30 mins by fluorescence plate reader analysis; design: species or system Oryctolagus cuniculus
In short: (§1)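 Purified rabbit-muscle 26S proteasome (final 3 µg/mL) preincubated 30 min with a range of inhibitor concentrations. Slopes expressed as % of mock; IC50 by four-parameter least-squares fit.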

[2] = Inhibition of trypsin-like activity of rabbit 26s proteasome beta 2 subunit assessed as hydrolysis of Ac-RLR-amc fluorogenic substrate preincubated for 30 mins followed by substrate addition measured for 30 mins by fluorescence plate reader analysis; design: species or system Oryctolagus cuniculus; in short: as §1
[3] = Inhibition of caspase-like activity of rabbit 26s proteasome beta 1 subunit assessed as hydrolysis of Acn-LPnLD-amc fluorogenic substrate preincubated for 30 mins followed by substrate addition measured for 30 mins by fluorescence plate reader analysis; design: species or system Oryctolagus cuniculus; in short: as §1
[4] = target: T1, Proteasome Macropain subunit MB1 (Homo sapiens, UniProt P28074); assay: Inhibition of chymotrypsin-like activity of proteasome beta 5 subunit in HEK-293T cell lysates using BODIPY-BODIPY-TMR-epoxomicin as probe after 1 hr by SDS-PAGE analysis
T1 sequence (P28074 whole entry): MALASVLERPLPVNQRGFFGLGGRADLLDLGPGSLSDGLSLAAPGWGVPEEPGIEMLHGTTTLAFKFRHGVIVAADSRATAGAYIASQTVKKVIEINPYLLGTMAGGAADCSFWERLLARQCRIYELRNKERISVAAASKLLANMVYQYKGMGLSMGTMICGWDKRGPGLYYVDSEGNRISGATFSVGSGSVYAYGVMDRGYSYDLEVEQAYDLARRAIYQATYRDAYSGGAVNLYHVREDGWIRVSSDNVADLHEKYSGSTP
In short: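 Then 1 h at 37 °C with BODIPY-TMR-Ahx3L3-vs or BODIPY-TMR-epoxomicin (0.5 µM). Three independent experiments; IC50 fitted.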

Homo sapiens = organism: Homo sapiens; assay: Selectivity ratio of IC50 for chymotrypsin-like activity of human proteasome beta 5 subunit to IC50 for trypsin-like activity of human proteasome beta 2 subunit
Oryctolagus cuniculus = organism: Oryctolagus cuniculus; assay: Selectivity ratio of IC50 for chymotrypsin-like activity of rabbit 26s proteasome beta 5 subunit to IC50 for trypsin-like activity of rabbit 26s proteasome beta 2 subunit
In short: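 Purified rabbit-muscle 26S proteasome (final 3 µg/mL) preincubated 30 min with a range of inhibitor concentrations. […] Amc release read continuously for 30 min (ex 380/em 460 nm). Slopes expressed as % of mock; IC50 by four-parameter least-squares fit.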

RPMI-8226 [5] = assay: Potentiation of NC-022-induced sensitization of human RPMI8226 cells to Carfilzomib assessed as cell viability at 10 uM after 48 hrs; type: functional, cell-based
RPMI-8226 [6] = assay: Sensitization of human RPMI8226 cells to Carfilzomib assessed as cell viability at 10 uM after 48 hrs; type: functional, cell-based
[7] = target: T2, Proteasome Macropain subunit MB1 (Homo sapiens) (UniProt P28074); assay: Inhibition of chymotrypsin-like activity of proteasome beta 5 subunit in HEK-293T cell lysates after 1 hr by SDS-PAGE analysis
T2 sequence (whole entry): T1 sequence (P28074 whole entry)
In short: (§2)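 Then 1 h at 37 °C with BODIPY-TMR-Ahx3L3-vs or BODIPY-TMR-epoxomicin (0.5 µM). Samples run on 12.5% SDS-PAGE; β2/β5 band fluorescence taken relative to mock. Three independent experiments; IC50 fitted.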

[8] = target: Proteasome Macropain subunit (Homo sapiens) (UniProt P49721); assay: Inhibition of trypsin-like activity of proteasome beta 2 subunit in HEK-293T cell lysates after 1 hr by SDS-PAGE analysis; in short: as §2
NCI-H929 [9] = assay: Inhibition of cathepsin in human NCI-H929 cells assessed as hydrolysis of Z-FR-amc fluorogenic substrate after 6 hrs; type: cell-based
In short: (§3)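 NCI-H929 cells treated 6 h, washed and permeabilized on ice with 0.05% digitonin in Tris pH 7.5 sucrose buffer. Cytosol removed by centrifugation, then the pellet lysed in Bis-Tris pH 5.5/CHAPS buffer. Protein-normalized extract added to 40 µM Z-FR-amc in phosphate pH 6.0, EDTA, DTT. Fluorescence read continuously for 30 min; rate from slopes.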

NCI-H929 [10] = assay: Partial inhibition of cathepsin in human NCI-H929 cells assessed as hydrolysis of Z-FR-amc fluorogenic substrate after 6 hrs; type: cell-based; in short: as §3
RPMI-8226 [11] = assay: Sensitization of human RPMI8226 cells to Carfilzomib assessed as cell viability at 27 uM after 47 hrs; type: functional, cell-based
RPMI-8226 [12] = assay: Sensitization of human RPMI8226 cells to Carfilzomib assessed as cell viability at 1 uM after 47 hrs; type: functional, cell-based
RPMI-8226 [13] = assay: Sensitization of human RPMI8226 cells to Bortezomib assessed as cell viability at 1 uM after 47 hrs; type: functional, cell-based
In short: (§4)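 RPMI-8226 grown in RPMI-1640 with 10% FBS, penicillin, streptomycin and plasmocin, 5% CO2. For sensitization, cells exposed to bortezomib for 1 h, then 47 h with the trypsin-site inhibitor (1 µM). Viability by Alamar Blue dye conversion; mean ± SEM of three biological replicates.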

RPMI-8226 [14] = assay: Cytotoxicity against human RPMI8226 cells; type: functional, cell-based; in short: as §4
Saccharomyces cerevisiae = assay: Inhibition of caspase-like activity of yeast 20s proteasome beta 1 subunit assessed as hydrolysis of […] fluorogenic substrate at 200 uM after 15 mins by fluorescence spectrophotometry
In short: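 Yeast 20S core particle (0.10 nM) preincubated 15 min with inhibitor, which stays present during the assay. Substrate ZLLE-amc for caspase-like sites, 250 µM, in 20 mM Tris, 0.01% SDS, pH 7.5. Hydrolysis monitored for 1 h at room temperature (ex 360/em 460 nm).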

[15] = target: T1, Proteasome Macropain subunit MB1; assay: Inhibition of chymotrypsin-like activity of proteasome in human RPMI-8226 cells after 6 hrs by proteasomeGlo assay; type: cell-based
In short: (§5)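 Cells then pelleted, resuspended in PBS and mixed with site-specific luminogenic substrates in lysis/assay buffer. Mixing 3 min, then 17 min in the dark before luminescence, triplicate per substrate/point. Activity as % of mock; IC50 from a four-parameter nonlinear fit.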

[16] = target: T1, Proteasome Macropain subunit MB1; assay: Inhibition of chymotrypsin-like activity of proteasome in human NCI-H929 cells after 6 hrs by proteasomeGlo assay; type: cell-based; in short: as §5
[17] = target: Proteasome Macropain subunit (Homo sapiens) (UniProt P49721); assay: Selectivity ratio of IC50 for trypsin-like activity of proteasome in human RPMI-8226 cells to IC50 for trypsin-like activity of proteasome in human NCI-H929 cells; type: cell-based
[18] = Inhibition of chymotrypsin-like activity of yeast 20s proteasome beta 5 subunit assessed as hydrolysis of Suc-LLVY-amc fluorogenic substrate after 15 mins by fluorescence spectrophotometry; design: species or system Saccharomyces cerevisiae

Proteasome Macropain subunit (Homo sapiens), sequence (P49721 whole entry): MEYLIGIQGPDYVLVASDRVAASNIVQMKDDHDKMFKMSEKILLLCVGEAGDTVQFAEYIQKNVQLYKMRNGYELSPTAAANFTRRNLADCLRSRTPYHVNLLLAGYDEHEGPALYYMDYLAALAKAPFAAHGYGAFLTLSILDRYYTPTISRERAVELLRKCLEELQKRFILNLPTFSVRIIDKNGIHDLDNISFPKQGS

Row | SMILES | IC50 [1] | IC50 [2] | IC50 [3] | IC50 [4] | Ratio IC50 (Homo sapiens) | Ratio IC50 (Oryctolagus cuniculus) | other results
1 | CC(=O)N[C@@H](CCCNC(=N)N)C(=O)N[C@@H](CC(C)C)C(=O)N[C@@H](CCCNC(=N)N)C(=O)[C@@]1(C)CO1 | > 30 µM | 0.08 µM | > 30 µM |  |  |  | 
2 | CC(C)C[C@H](NC(=O)[C@H](Cc1ccccc1)N=[N+]=[N-])C(=O)N[C@@H](CC(C)C)C(=O)N[C@H](/C=C/S(C)(=O)=O)Cc1ccncc1 | < 0.1 µM | 0.42 µM | > 30 µM | 1.5 µM |  |  | 
3 | CC(C)C[C@@H](/C=C/S(C)(=O)=O)NC(=O)[C@H](CC(C)C)NC(=O)[C@H](Cc1ccc(N)cc1)NC(=O)[C@H](Cc1ccccc1)N=[N+]=[N-] | < 0.004 µM | 24 µM | > 30 µM | 0.093 µM | 0.034 |  | 
4 | CC(C)C[C@H](NC(=O)[C@H](Cc1ccc(CN)cc1)NC(=O)[C@H](Cc1ccccc1)N=[N+]=[N-])C(=O)N[C@H](/C=C/S(C)(=O)=O)Cc1ccncc1 | 0.41 µM | 0.045 µM | > 30 µM | 2.4 µM | 6.5 | 9.1 | 
5 | CCOC(=O)[C@H]1O[C@@H]1C(=O)N[C@@H](CC(C)C)C(=O)NCCC(C)C |  |  |  |  |  |  | Activity (RPMI-8226 [5]): inactive; Activity (RPMI-8226 [6]): inactive
6 | CC1=CC(C)=[N+]2C1=C(CCCCc1cn([C@@H](Cc3ccccc3)C(=O)N[C@@H](CC(C)C)C(=O)N[C@@H](CC(C)C)C(=O)N[C@H](/C=C/S(C)(=O)=O)Cc3ccc(CN)cc3)nn1)c1c(C)cc(C)n1[B-]2(F)F |  |  |  |  |  |  | inhibition [7]: Active; inhibition [8]: Active
7 | Cc1c(O)cccc1C(=O)N[C@H](C(=O)N[C@@H](CO)C(=O)N[C@H](/C=C/S(C)(=O)=O)Cc1ccc(N)cc1)C(C)C | 0.2 µM | > 30 µM | > 30 µM |  |  | < 0.0067 | 
8 | CC(C)C[C@H](NC(=O)[C@H](Cc1ccc(CN)cc1)NC(=O)[C@H](Cc1ccccc1)N=[N+]=[N-])C(=O)N[C@H](/C=C/S(C)(=O)=O)Cc1ccc(CN)cc1 | 8.9 µM | 0.0066 µM |  |  |  |  | inhibition (NCI-H929 [9]): Active
9 | CC(C)C[C@@H](/C=C/S(C)(=O)=O)NC(=O)[C@H](CC(C)C)NC(=O)[C@H](Cc1ccc(CN)cc1)NC(=O)[C@H](Cc1ccccc1)N=[N+]=[N-] | 0.01 µM | 0.18 µM |  | 0.48 µM | 2.5 | 0.057 | 
10 | CC(C)C[C@H](NC(=O)[C@H](Cc1ccc(N)cc1)NC(=O)[C@H](Cc1ccccc1)N=[N+]=[N-])C(=O)N[C@H](/C=C/S(C)(=O)=O)Cc1ccc(CN)cc1 | 3.4 µM | 0.03 µM | 30 µM |  |  |  | inhibition (NCI-H929 [10]): Active
11 | CC(C)C[C@H](NC(=O)[C@H](Cc1ccccc1)N=[N+]=[N-])C(=O)N[C@@H](CC(C)C)C(=O)N[C@H](/C=C/S(C)(=O)=O)Cc1ccc(CN)cc1 |  |  |  |  |  |  | Activity (RPMI-8226 [11]): Active; Activity (RPMI-8226 [12]): Active; Activity (RPMI-8226 [13]): Active; Activity (RPMI-8226 [14]): inactive; inhibition (Saccharomyces cerevisiae): inactive; inhibition (NCI-H929 [10]): Active
12 | Cc1c(O)cccc1C(=O)N[C@H](C(=O)N[C@@H](CO)C(=O)N[C@@H](CCCNC(=N)N)C(=O)[C@@]1(C)CO1)C(C)C | 80 µM | 0.3 µM | 80 µM |  |  | 267 | IC50 [15]: > 30 µM; IC50 [16]: > 30 µM; Ratio IC50 [17]: 25
13 | CC1=CC(C)=[N+]2C1=C(CCCCc1cn([C@@H](Cc3ccccc3)C(=O)N[C@@H](Cc3ccc(CN)cc3)C(=O)N[C@@H](CC(C)C)C(=O)N[C@H](/C=C/S(C)(=O)=O)Cc3ccc(CN)cc3)nn1)c1c(C)cc(C)n1[B-]2(F)F |  |  |  |  |  |  | inhibition [8]: inactive
14 | CC(C)C[C@@H](/C=C/S(C)(=O)=O)NC(=O)[C@H](CC(C)C)NC(=O)[C@H](Cc1ccncc1)NC(=O)[C@H](Cc1ccccc1)N=[N+]=[N-] | 0.005 µM | 24 µM | > 30 µM | 0.16 µM | 0.029 | 0.00021 | 
15 | CC(C)C[C@H](NC(=O)[C@H](Cc1ccccc1)N=[N+]=[N-])C(=O)N[C@@H](CC(C)C)C(=O)N[C@H](/C=C/S(C)(=O)=O)Cc1ccc(N)cc1 | 0.04 µM | 0.11 µM | 23 µM | 1.1 µM | 0.73 | 0.36 | 
16 | CC(C)C[C@H](NC(=O)[C@H](Cc1ccccc1)NC(=O)[C@H](Cc1ccccc1)N=[N+]=[N-])C(=O)N[C@H](/C=C/S(C)(=O)=O)Cc1ccccc1 | 1 µM | > 30 µM | > 30 µM | 0.11 µM | 0.04 |  | 
17 | CC(C)C[C@H](NC(=O)[C@H](Cc1ccccc1)N=[N+]=[N-])C(=O)N[C@@H](CC(C)C)C(=O)N[C@@H](Cc1ccc(N)cc1)C(=O)[C@@]1(C)CO1 | 0.01 µM | 1.8 µM | > 30 µM |  |  | 0.0056 | 
18 | CC(C)C[C@H](NC(=O)[C@H](Cc1ccncc1)NC(=O)[C@H](Cc1ccccc1)N=[N+]=[N-])C(=O)N[C@H](/C=C/S(C)(=O)=O)Cc1ccc(CN)cc1 |  | 0.012 µM | 30 µM |  |  |  | inhibition (NCI-H929 [9]): Active
19 | Cc1c(O)cccc1C(=O)N[C@H](C(=O)N[C@@H](CO)C(=O)N[C@H](/C=C/S(C)(=O)=O)Cc1ccc(CN)cc1)C(C)C |  |  | 21 µM |  |  |  | inhibition (NCI-H929 [9]): inactive; IC50 [18]: 19.3 µM
20 | CC(C)C[C@H](NC(=O)[C@H](Cc1ccc(CN)cc1)NC(=O)[C@H](Cc1ccccc1)N=[N+]=[N-])C(=O)N[C@H](/C=C/S(C)(=O)=O)Cc1ccc(N)cc1 | 0.19 µM | 0.0063 µM | > 30 µM | 0.63 µM | 6.3 | 59 | 
21 | CC(=O)N[C@@H](CC(C)C)C(=O)N[C@@H](CC(C)C)C(=O)N[C@@H](CCCNC(=N)N)C(=O)[C@@]1(C)CO1 | > 30 µM | 1 µM | > 30 µM |  |  |  | 
22 | CC(C)C[C@H](NC(=O)[C@H](Cc1ccccc1)N=[N+]=[N-])C(=O)N[C@@H](CC(C)C)C(=O)N[C@@H](Cc1ccc(CN)cc1)C(=O)[C@@]1(C)CO1 | 2.7 µM | 0.25 µM | 11 µM |  |  |  | 
23 | CC(C)C[C@H](NC(=O)[C@H](Cc1ccccc1)N=[N+]=[N-])C(=O)N[C@@H](CC(C)C)C(=O)N[C@H](/C=C/S(C)(=O)=O)CCCCN | 22 µM | 0.74 µM | > 30 µM |  |  |  | 
